# Test results taken from PubChem BioAssay.
# Activity calls are given as the source filed them.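 The calls were made as follows, unless noted: active = inhibition at or above 50% at 10 µM; inactive = inhibition below 50%.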
# How the values were obtained:
# [1] = inhibitors of TNFa-induced NFkB p65 translocation, primary screen, imaging, HUVEC, MLSMR starter and 10KST1 sets (AID 438;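 active = inhibition above 20% together with a positive visual image hit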;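 also: compound added about 3h40 before a 20 min TNFalpha stimulation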;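 as to inhibition: signal is the nuclear over cytoplasmic p65 intensity ratio per well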); settings: HUVEC TNFa-induced p65 nuclear translocation; cell count: measured here: nuclei count (cytotoxicity indicator), at 2.08 µM; inhibition: at 2 µM, stronger effect = higher value, 0% TNFa-plus-vehicle, 100% no-TNFa wells
# [2] = reduction of polyQ htt aggregates in cells – imaging, exon1htt(103Q)mCFP cells, high-content imaging, primary screen (AID 483;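 active = visual image review flags a hit and inhibition of aggregation exceeds 20%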;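 also: compound exposure lasted 3 days before fixation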;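 as to nuclei count: percent of the per-plate median nuclei count of sample wells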); settings: exon1htt(103Q)mCFP cell line, aggregate imaging, at 2 µM; inhibition of aggregation: stronger effect = higher value; nuclei count: measured here: cell count, toxicity
# [3] = endothelial E-selectin expression blockers – imaging, HUVEC, immunofluorescence, MLSMR starter and 10KST1 sets, primary screen (AID 487;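 active = visually confirmed hit in the image check and inhibition above 20%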;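 as to inhibition: signal is fraction of cell area covered by stained E-selectin grains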;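 as to nuclei count: 100% = median nuclei count of all wells on the same plate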); settings: HUVEC TNFalpha-induced E-selectin immunofluorescence imaging, at 2 µM; inhibition: stronger effect = higher value; nuclei count: measured here: cell number, toxicity
# [4] = target: Voltage-gated potassium channel subunit beta-2 (Rattus norvegicus) (UniProt P62483); experiment: inhibitors of rat Kvbeta2 reductase activity – biochemical, NADPH fluorescence, primary screen (AID 622;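 active = fluorescence slope higher than the sample average by over 3 SD, cut at about -0.22 in these data, passing the limit was not always enough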;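 also: slope of raw intensity against log time taken from 70 to 1610 s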); settings: recombinant KvBeta, 4-cyanobenzaldehyde reduction, at 10 µM, stronger effect = higher value
# [5] = target: Voltage-gated potassium channel subunit beta-2 (Rattus norvegicus) (UniProt P62483); experiment: enhancers of rat Kvbeta2 NADPH turnover – biochemical, NADPH fluorescence, primary screen (AID 623;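 active = NADPH fluorescence slope more negative than the mean of all samples by about 3 SD, 99.7% confidence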;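 also: fluorescence intensity change per second fitted from 20 to 320 s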); settings: Recombinant KvBeta, NADPH fluorescence decrease slope, 10 min; at 10 µM; stronger effect = lower value
# [6] = target: Muscarinic acetylcholine receptor M4 (Homo sapiens) (UniProt P08173); experiment: M4-linked GIRK flux change, two-sided – cell-based, HEK293 M4/GIRK, thallium flux, BTC-AM, M4 allosteric agonist project, primary screen (AID 625;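 active = fluorescence slope after compound addition differing from the mean of all tested samples at 99.7% confidence, mostly higher but some lower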;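 also: thallium influx through GIRK channels coupled to M4 in HEK293 cells with BTC-AM dye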); settings: at 10 µM, actives lie on both sides
# In short: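 System: HEK293 cells with M4 receptor and GIRK channels | Incubation: Cells overnight at 37 °C, BTC-AM loading 1 h, reads 2 min total | Technique: Kinetic BTC-AM fluorescence sampled at 1 Hz, 10 s pre-addition baseline | Measure: Post-addition slope, 15–24 s, of baseline-normalized fluorescence | Control set: Carbachol positive, DMSO negative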
# [7] = blockers of RIG-like receptor reporter activation – cell-based, Sendai virus stimulus, luciferase, 10K MLSCN set, TLR/RLR signaling modifier project, primary screen (AID 602276); settings: HEK293 RL24 IRF3 luciferase reporter, at 10 µM, stronger effect = higher value;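 also: firefly luciferase from ISG56 promoter only with Renilla not read in this screen; 0% = Sendai virus plus DMSO and 100% = medium plus DMSO without virus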
# [8] = TLR3 IRF3 reporter activation blockers – cell-based, poly I:C stimulus, luciferase, 10K MLSCN set, primary screen (AID 602277;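 active = inhibition of the reporter signal at or above 50%; inactive = inhibition below 50%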); settings: HEK293-TLR3 RL24 IRF3 luciferase reporter, at 10 µM, stronger effect = higher value
# Voltage-gated potassium channel subunit beta-2 (Rattus norvegicus), sequence (P62483 whole entry, looked up): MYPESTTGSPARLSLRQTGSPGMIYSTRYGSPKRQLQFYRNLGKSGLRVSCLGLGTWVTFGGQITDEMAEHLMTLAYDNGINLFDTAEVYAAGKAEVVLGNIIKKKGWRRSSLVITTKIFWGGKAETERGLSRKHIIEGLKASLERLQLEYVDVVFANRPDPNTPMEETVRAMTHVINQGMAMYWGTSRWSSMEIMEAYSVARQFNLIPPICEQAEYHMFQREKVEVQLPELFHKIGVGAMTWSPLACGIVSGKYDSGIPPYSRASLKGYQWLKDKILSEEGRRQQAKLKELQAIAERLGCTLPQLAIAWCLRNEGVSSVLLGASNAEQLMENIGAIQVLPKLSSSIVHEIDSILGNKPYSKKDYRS
# Muscarinic acetylcholine receptor M4 (Homo sapiens), sequence (P08173 whole entry, looked up): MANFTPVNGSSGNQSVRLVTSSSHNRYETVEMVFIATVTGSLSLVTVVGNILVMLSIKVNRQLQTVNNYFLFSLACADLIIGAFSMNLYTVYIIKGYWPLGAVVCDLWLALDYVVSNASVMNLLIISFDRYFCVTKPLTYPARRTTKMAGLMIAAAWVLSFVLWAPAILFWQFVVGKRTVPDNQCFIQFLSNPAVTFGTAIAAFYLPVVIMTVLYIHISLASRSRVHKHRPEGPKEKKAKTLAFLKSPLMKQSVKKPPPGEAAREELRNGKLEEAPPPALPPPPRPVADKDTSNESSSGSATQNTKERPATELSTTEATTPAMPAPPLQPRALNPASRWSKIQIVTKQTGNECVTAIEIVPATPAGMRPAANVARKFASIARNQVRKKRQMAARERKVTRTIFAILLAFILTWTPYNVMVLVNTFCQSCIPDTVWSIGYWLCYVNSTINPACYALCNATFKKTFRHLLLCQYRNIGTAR
SMILES,cell count [1],inhibition [1],inhibition of aggregation [2],nuclei count [2],inhibition [3],nuclei count [3],fluorescence slope [4],NADPH fluorescence slope [5],fluorescence slope [6],inhibition [7],inhibition [8]
Cc1nnc(SCC(=O)Nc2ccc3c(c2)OCCO3)n1CC1CCCO1 (stereo unspecified),662,-5% (inactive),-0.8% (inactive),105%,-39.4% (inactive),114%,-0.341 (inactive),-5.6e-05 (inactive),0.00537 (inactive),14.8% (inactive),7.29% (inactive)
COc1ccc(N2C(=O)CC(N3CCN(S(=O)(=O)c4c(F)cccc4F)CC3)C2=O)cc1OC (stereo unspecified),418,-6.6% (inactive),1% (inactive),99.7%,-20.1% (inactive),112%,-0.572 (inactive),-1.2e-05 (inactive),0.00422 (inactive),9.5% (inactive),12.6% (inactive)
O=C(Nc1nc2ccc(S(=O)(=O)N3CCCC3)cc2s1)C1CCCO1 (stereo unspecified),504,-12.6% (inactive),-7.9% (inactive),55.6%,28.1% (inactive),93.1%,-0.455 (inactive),-4.6e-05 (inactive),0.00425 (inactive),14.9% (inactive),15.2% (inactive)
CC(=O)c1cccc(NC(=O)c2ccc(NS(C)(=O)=O)cc2)c1,486,-8.9% (inactive),9% (inactive),94.4%,32.6% (inactive),98.5%,-0.444 (inactive),-5.1e-05 (inactive),0.00538 (inactive),12.2% (inactive),15.9% (inactive)
CNC(=O)CN(C#N)c1nc(N(C)C)nc(N(C)C)n1,349,-2.3% (inactive),5.1% (inactive),92.5%,-47.6% (inactive),114%,-0.553 (inactive),-2.5e-05 (inactive),0.00632 (inactive),6.17% (inactive),10.6% (inactive)
Cc1ccccc1C(=O)NC1CCN(CC(=O)Nc2nccs2)CC1,608,-39.8% (inactive),8.2% (inactive),111%,-37.1% (inactive),109%,-0.476 (inactive),7.7e-05 (inactive),0.00698 (inactive),9.51% (inactive),14.2% (inactive)
CCN1CCN(Cc2ccccc2NC(=O)Nc2ccc(C)cc2)CC1,258,-3.1% (inactive),21.9% (inactive),41.1%,-23.4% (inactive),94%,-0.487 (inactive),-6.3e-07 (inactive),0.00496 (inactive),-27.3% (inactive),-69.1% (inactive)
O=C(CN1CCN(c2ncc(C(F)(F)F)cc2Cl)CC1)Nc1ccc2c(c1)OCO2,407,-5.7% (inactive),4.8% (inactive),106%,-11.6% (inactive),104%,-0.559 (inactive),-4.3e-05 (inactive),0.00584 (inactive),7.72% (inactive),11.6% (inactive)
O=C(CCn1nc(-c2ccc(Cl)cc2)ccc1=O)N1CCN(c2ccccn2)CC1,244,-0.9% (inactive),26.9% (inactive),100%,36.1% (inactive),98.7%,-0.582 (inactive),-8.6e-06 (inactive),0.00547 (inactive),7.53% (inactive),10.9% (inactive)
CCOc1ncccc1C(=O)OCC(=O)Nc1ncc(C(F)(F)F)cc1Cl,474,-12.1% (inactive),-26.1% (inactive),80.7%,-29% (inactive),108%,-0.588 (inactive),2.6e-05 (inactive),0.00542 (inactive),22.1% (inactive),18% (inactive)
Cc1cnc(C(=O)Nc2ccc(-n3cnnn3)cc2)cn1,508,-16.7% (inactive),-8.7% (inactive),95.2%,15.8% (inactive),95.7%,-0.513 (inactive),-5.9e-05 (inactive),0.00454 (inactive),10.3% (inactive),-4.35% (inactive)
COc1ccccc1C1/C(=C(\O)c2c(C)nc3c(C)cccn23)C(=O)C(=O)N1CCCN(C)C (stereo unspecified),530,-2.6% (inactive),-6.8% (inactive),110%,35.1% (inactive),121%,-0.298 (inactive),-5.5e-05 (inactive),0.00521 (inactive),10.7% (inactive),20.7% (inactive)
CC1CCc2nc(NC(=O)CN3CCN(Cc4ccc5c(c4)OCO5)CC3)sc2C1 (stereo unspecified),641,-9.3% (inactive),2% (inactive),100%,-24.4% (inactive),97.3%,-0.544 (inactive),-6.2e-05 (inactive),0.00492 (inactive),11.9% (inactive),10.6% (inactive)
CC(=O)Nc1ccn(-c2ccccc2)n1,595,1.8% (inactive),-0.5% (inactive),108%,-113% (inactive),136%,-0.584 (inactive),-9.6e-06 (inactive),0.00818 (inactive),-39.2% (inactive),-34.3% (inactive)
COc1cc(NC(=O)c2cc(OC)c(OC)c(OC)c2)c(OC)cc1NC(=O)CN1CCCCC1,700,-11.1% (inactive),12.2% (inactive),115%,-14.6% (inactive),115%,-0.309 (inactive),-3.3e-05 (inactive),0.00436 (inactive),3.03% (inactive),-8.31% (inactive)
CCOC(=O)N1CCN(C(=O)Nc2ccc3oc(C)nc3c2)CC1,254,4.2% (inactive),20.5% (inactive),84.8%,-238% (inactive),116%,-0.463 (inactive),1.5e-05 (inactive),0.00473 (inactive),5.52% (inactive),-2.82% (inactive)
CC(C)=CCSc1nnc(CCNC(=O)OC(C)(C)C)o1,391,14.5% (inactive),17.1% (inactive),90%,22.3% (inactive),95.7%,-0.402 (inactive),8.7e-05 (inactive),0.00571 (inactive),9.62% (inactive),12.6% (inactive)
CCOCCCNC(=O)C1CCN(C(=O)Nc2ccc(Cl)cc2)CC1,437,-5% (inactive),-2.7% (inactive),106%,-40.5% (inactive),90.7%,-0.324 (inactive),-6.3e-05 (inactive),0.00707 (inactive),10.2% (inactive),21.5% (inactive)
COc1c2ccoc2nc2c(OC)c(OCC(O)C(C)(C)O)ccc12 (stereo unspecified),411,-1.6% (inactive),-14.6% (inactive),101%,-62.9% (inactive),138%,-0.11 (inactive),-1.8e-05 (inactive),0.00374 (inactive),15.7% (inactive),7.86% (inactive)
NS(=O)(=O)c1ccc(NCc2c(F)cccc2Cl)cc1,300,-3% (inactive),36.6% (inactive),79.8%,38.8% (inactive),99.4%,-0.515 (inactive),-0.000161 (inactive),0.00288 (inactive),8.08% (inactive),-2.77% (inactive)
CCCCOC(=O)CSc1nc2c(cc1C#N)C(=O)CC(C)(C)C2,531,6.7% (inactive),-21.3% (inactive),98.4%,37.8% (inactive),96.9%,-0.447 (inactive),-0.000295 (inactive),0.00537 (inactive),-23.7% (inactive),-55.1% (inactive)
O=C(Nc1ccc(N2CCOCC2)c(F)c1)c1ccncc1,262,-3.2% (inactive),0.1% (inactive),99.8%,-30% (inactive),90%,-0.451 (inactive),8.4e-05 (inactive),0.00591 (inactive),-9.16% (inactive),-33.6% (inactive)
COC(=O)C1=C(C)Nc2nnnn2C1c1ccc(Cl)cc1Cl (stereo unspecified),433,7.3% (inactive),-5.9% (inactive),105%,1.2% (inactive),105%,-0.482 (inactive),-4.5e-05 (inactive),0.0056 (inactive),13.6% (inactive),19.3% (inactive)
Cc1ccc(C(=O)CCC2CCCC2=O)cc1 (stereo unspecified),718,-21.6% (inactive),-2.7% (inactive),86.9%,22.6% (inactive),97.8%,-0.263 (inactive),-3.8e-05 (inactive),0.00558 (inactive),-20.4% (inactive),-124% (inactive)
O=C(O)Cn1cc2c(n1)CCCC2,638,0.2% (inactive),-7.3% (inactive),104%,13.9% (inactive),114%,-0.395 (inactive),6.4e-05 (inactive),0.00644 (inactive),9.43% (inactive),8.73% (inactive)
CCSc1nc2c(c(=O)n1CC)SC(C)C2 (stereo unspecified),224,2.8% (inactive),0.4% (inactive),92.4%,8.4% (inactive),95%,-0.401 (inactive),-0.000126 (inactive),0.00651 (inactive),7.34% (inactive),18.7% (inactive)
